Measured values as given in ChEMBL document CHEMBL1124173, “Enantiomers of 7-(2,3-epoxypropoxy)actinomycin D as dual-action DNA-acting antitumor agents” (J Med Chem, 1988).
Numbered stars: 1 amine (or outer) side, 2 acyl side, 3 side chain; on linkers, the order of the positions; unused ones are H or OH. Bridge positions count the residues as written; N and C are the ends. Square brackets hold non-standard residues; d marks the D form. Peptide text beside a SMILES is read from it. I, II: the chains in the order shown. Actinocin(1to9) = Cc1c2oc3c(C)ccc(C(=O)[*:2])c3nc-2c(C(=O)[*:1])c(N)c1=O; NMeV = CN[C@H](C(=O)O)C(C)C; Sar = CNCC(=O)O

Experiments:
[1] = Molar ratio of DNA to total amount of compound that is bound both intercalatively and covalently to calf thymus DNA helix; format: functional
In short: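 [3H]Drug and purified calf thymus DNA dialyzed at 37 °C in Tris HCl pH 7.4 (20 mM per footnote; 25 mM in methods). Equilibrated complex precipitated twice with ethanol to remove unbound drug. Molar DNA/drug ratio based on total bound drug, intercalative plus covalent.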

[2] = ratio of DNA to compound bound entirely by covalent bonding to DNA base.; format: functional
In short: (§1)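 [3H]Drug and purified calf thymus DNA dialyzed at 37 °C in Tris HCl buffer; complex twice ethanol-precipitated to remove unbound drug. Molar DNA/drug ratio calculated from drug bound only covalently to DNA bases.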

L1210 [3] = experiment: Inhibition of synthesis of [5-3H]-uridine into RNA in L1210 cells.; format: functional, cell-based, Mus musculus
In short: (§2)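 Actively growing L1210 cells in vitro. Incorporation of [5-3H]uridine into RNA, or [methyl-14C]thymidine into DNA, compared with untreated cells. IC50 is micromolar drug concentration giving 50% reduction in incorporation rate.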

L1210 [4] = experiment: Inhibition of synthesis of [methyl-14C] thymidine into DNA, in L1210 cells.; format: functional, cell-based, Mus musculus; conditions: Mus musculus, L1210; in short: as §2
B16 = experiment: In vitro 50% Growth inhibition of sensitive B16 cells.; format: functional, Mus musculus; conditions: Mus musculus, B16; read-out: ID50 (the source's name)
In short: (§3)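 Actively growing tumor cells in vitro (actinomycin-resistant P388/ADR leukemia; sensitive B16 melanoma); ID50 is concentration (nM) needed for 50% growth inhibition.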

L1210 [5] = experiment: 50% Inhibition of growth of L1210 cells in culture.; format: functional, Mus musculus; conditions: Mus musculus, L1210; read-out: ID50 (the source's name)
In short: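 L1210 leukemia cells growing actively in culture; ID50 is drug concentration (nM) giving 50% inhibition of growth relative to untreated L1210 cells.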

L1210 [6] = experiment: Optimal dose per injection, administered ip on days 1, 5, and 9, ip inoculation with 10E5 L1210 cells per CDF1 mouse on day 0.; format: functional
In short: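 CDF1 mice inoculated ip with 10^5 L1210 cells on day 0; drugs given ip on days 1, 5 and 9. Optimal dose in mg/kg per injection. %ILS is increase in median life span of treated dying mice over untreated tumor-bearing mice; survivors counted beyond 60 days, 9 per group.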

Mus musculus [7] = species: Mus musculus; experiment: Antitumor activity measured as % increase in life span, against C26 colon carcinoma.; format: functional
In short: (§4)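 C26 primary colon carcinoma cells (trypan blue excluding, 2.5 × 10^5 cells/mouse) implanted in CDF1 mice on day 0. Drug given ip on days 1, 5 and 9 in 0.1 mL 5% v/v Me2SO-saline at optimal dose. Read-out is median survival time; %ILS is drug-treated over control, excluding survivors. Sixty-day survivors are counted.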

Mus musculus [8] = species: Mus musculus; experiment: percent increase in median life time (%ILS) measured in mice bearing leukemia L!210; format: functional
In short: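 CDF1 mice inoculated ip with 10^5 L1210 cells on day 0. Drug given ip on days 1, 5 and 9 at the optimal dose in mg/kg per injection. %ILS is the increase in median life span of treated dying animals versus untreated tumor-bearing mice. Over-60-day survivors are counted; 9 mice per group.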

Mus musculus [9] = experiment: Antitumor activity measured as % increase in life span, for ip administration of compound and ip inoculation of B16 melanoma.; format: functional
In short: (§5)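 B16 brei (tumor weight/Hank's balanced salt solution 1:5, 0.2 mL) implanted sc or ip into groups of nine BDF1 mice on day 0. Drug given iv on day 1 (sc tumor) or ip on days 1, 5 and 9 (ip tumor), in 0.1 mL 5% v/v Me2SO-saline. Read-out is median survival time and %ILS versus untreated controls, excluding sixty-day survivors.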

Mus musculus [10] = species: Mus musculus; experiment: Antitumor activity measured as optimal dose, against C26 colon carcinoma.; format: functional
In short: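 Primary colon C26 carcinoma cells (trypan blue excluding, 2.5 × 10^5 cells/mouse) implanted in CDF1 mice on day 0. Drug given ip on days 1, 5 and 9 in 0.1 mL 5% v/v Me2SO-saline. Optimal dose in […]; %ILS and 60-day survivors scored.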

Mus musculus [11] = experiment: Antitumor activity measured as median survival time, for ip administration and ip inoculation of B16 melanoma.; format: functional; in short: as §5
Mus musculus [12] = species: Mus musculus; experiment: Antitumor activity measured as median survival time, against C26 colon carcinoma.; format: functional; in short: as §4
P388/ADR [13] = experiment: Antitumor activity measured as Median survival time in days against P388/ADR, in ip implanted CDF1 mice, qd 1-9; format: functional, Mus musculus
In short: (§6)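 P388/ADR leukemia, a P388/S subline made resistant to intercalators, implanted ip in CDF1 mice. Drug given ip daily on days 1-9 at optimal dose. Read-out is median survival time of tumor-bearing mice and %ILS of treated dying animals versus controls. Survivors beyond 60 days are counted; 10 mice per group.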

P388/ADR [14] = experiment: Antitumor activity against P388/ADR, in ip implanted CDF1 mice, treated ip, qd 1-9 measured as optimal dose; format: functional, Mus musculus
In short: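 P388/ADR leukemia implanted ip in CDF1 mice; drugs given ip once daily on days 1-9. Optimal dose recorded alongside median survival time and % increase in median life span of treated dying mice versus controls; survivors counted as >60-day survivors per group of 10.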

P388/ADR [15] = experiment: In vitro 50% Growth inhibition of actinomycin resistant P388/ADR cells; format: functional, Mus musculus; conditions: Mus musculus, P388/ADR; read-out: ID50 (the source's name); in short: as §3
P388/ADR [16] = experiment: Antitumor activity measured as %ILS against P388/ADR, in ip implanted CDF1 mice, qd 1-9; format: functional, Mus musculus; in short: as §6
Mus musculus [17] = species: Mus musculus; experiment: Antitumor activity measured as optimal dose, for B16 melanoma.
Mus musculus [18] = experiment: Antitumor activity measured as median survival time, for iv administration and sc inoculation of B16 melanoma.
Mus musculus [19] = experiment: Antitumor activity measured as % increase in life span, for iv administration of compound and sc inoculation of B16 melanoma.
[20] = Ratio of DNA to compound bound entirely by covalent bonding to DNA base.; format: functional; in short: as §1
P388/ADR [21] = experiment: Antitumor activity measured as Median survival time in days against P388/ADR, in ip implanted CDF1 mice, treated ip, qd 1-9; format: functional, Mus musculus; in short: as §6
P388/ADR [22] = experiment: Antitumor activity measured as %ILS against P388/ADR, in ip implanted CDF1 mice, treated ip, qd 1-9; format: functional, Mus musculus; in short: as §6
Bos taurus = species: Bos taurus; experiment: Thermal denaturation of calf thymus DNA measured as ΔTm; conditions: cattle, in vitro
Mus musculus [23] = experiment: Antitumor activity measured as % increase in life span, for iv administration of compound and sc inoculation of B16 melanoma.; remark: listed apart in the source
Mus musculus [24] = experiment: Antitumor activity measured as median survival time, for iv administration and sc inoculation of B16 melanoma.; remark: listed apart in the source

**Q.** Which results are given for `Cc1c2oc3c(C)c(OCC4CO4)cc(C(=O)N[C@@H]4C(=O)N[C@@H](C(C)C)C(=O)N5CCC[C@H]5C(=O)N(C)CC(=O)N(C)[C@@H](C(C)C)C(=O)O[C@H]4C)c3nc-2c(C(=O)N[C@@H]2C(=O)N[C@@H](C(C)C)C(=O)N3CCC[C@H]3C(=O)N(C)CC(=O)N(C)[C@@H](C(C)C)C(=O)O[C@H]2C)c(N)c1=O` (stereo in doubt)?
**A.** Ratio [1]: 32; Ratio [2]: 520

**Q.** For `Cc1c2oc3c(C)c(OCC4CO4)cc(C(=O)N[C@@H]4C(=O)N[C@H](C(C)C)C(=O)N5CCC[C@H]5C(=O)N(C)CC(=O)N(C)[C@@H](C(C)C)C(=O)O[C@@H]4C)c3nc-2c(C(=O)N[C@@H]2C(=O)N[C@H](C(C)C)C(=O)N3CCC[C@H]3C(=O)N(C)CC(=O)N(C)[C@@H](C(C)C)C(=O)O[C@@H]2C)c(N)c1=O` (stereo in doubt; 3b) [listing 1 of 2 here], which IC50 (L1210 [3]; l1210) is on record?
**A.** 0.024 µM

**Q.** And the IC50 (L1210 [4])?
**A.** 0.08 µM

**Q.** With `Cc1c2oc3c(C)c(OCC4CO4)cc(C(=O)N[C@@H]4C(=O)N[C@H](C(C)C)C(=O)N5CCC[C@H]5C(=O)N(C)CC(=O)N(C)[C@@H](C(C)C)C(=O)O[C@@H]4C)c3nc-2c(C(=O)N[C@@H]2C(=O)N[C@H](C(C)C)C(=O)N3CCC[C@H]3C(=O)N(C)CC(=O)N(C)[C@@H](C(C)C)C(=O)O[C@@H]2C)c(N)c1=O` (stereo in doubt; 3b) [listing 2 of 2 here] as the compound, how does the IC50 (B16) read?
**A.** 0.0025 µM

**Q.** And the IC50 (L1210 [5])?
**A.** 0.0287 µM

**Q.** And the Dose (L1210 [6])?
**A.** 0.05 mg/kg

**Q.** And the ILS (Mus musculus [7])?
**A.** 64%

**Q.** What about the ILS (Mus musculus [8]) of the same compound?
**A.** 186%

**Q.** What about the ILS (Mus musculus [9]) of the same compound?
**A.** 105%

**Q.** What about the Dose (Mus musculus [10]) of the same compound?
**A.** 0.6 mg/kg

**Q.** And the MST (Mus musculus [11])?
**A.** 39 days

**Q.** What about the MST (Mus musculus [12]) of the same compound?
**A.** 36 days

**Q.** And the MST (P388/ADR [13])?
**A.** 40 days

**Q.** And the Dose (P388/ADR [14])?
**A.** 0.65 mg/kg

**Q.** What about the IC50 (P388/ADR [15]) of the same compound?
**A.** 0.08 µM

**Q.** And the ILS (P388/ADR [16])?
**A.** 344%

**Q.** What about the Dose (Mus musculus [17]) of the same compound?
**A.** 1 mg/kg

**Q.** And the MST (Mus musculus [18])?
**A.** 54 days

**Q.** What about the ILS (Mus musculus [19]) of the same compound?
**A.** 64%

**Q.** For `Cc1c2oc3c(C)c(OCC4CO4)cc(C(=O)N[C@@H]4C(=O)N[C@@H](C(C)C)C(=O)N5CCC[C@H]5C(=O)N(C)CC(=O)N(C)[C@@H](C(C)C)C(=O)O[C@H]4C)c3nc-2c(C(=O)N[C@@H]2C(=O)N[C@@H](C(C)C)C(=O)N3CCC[C@H]3C(=O)N(C)CC(=O)N(C)[C@@H](C(C)C)C(=O)O[C@H]2C)c(N)c1=O` (stereo in doubt; 3b), which Ratio [1] is on record?
**A.** 32

**Q.** And the Ratio [20]?
**A.** 480

**Q.** What does the source list for `Cc1c2oc3c(C)ccc(C(=O)N[C@@H]4C(=O)N[C@H](C(C)C)C(=O)N5CCC[C@H]5C(=O)N(C)CC(=O)N(C)[C@@H](C(C)C)C(=O)O[C@@H]4C)c3nc-2c(C(=O)N[C@@H]2C(=O)N[C@H](C(C)C)C(=O)N3CCC[C@H]3C(=O)N(C)CC(=O)N(C)[C@@H](C(C)C)C(=O)O[C@@H]2C)c(N)c1=O` [DACTINOMYCIN] (I: T[dV]P[Sar][NMeV] / II: T[dV]P[Sar][NMeV]; ester I:1-I:C, II:1-II:C; linker I:N-II:N via Actinocin(1to9))?
**A.** IC50 (B16): 0.003 µM; IC50 (L1210 [3]; Mus musculus, L1210): 0.019 µM; IC50 (L1210 [4]): 0.38 µM; IC50 (L1210 [5]): 0.0601 µM; Dose (L1210 [6]): 0.025 mg/kg; ILS (Mus musculus [7]): 52%; ILS (Mus musculus [8]): 55%; ILS (Mus musculus [9]): 52%; Dose (Mus musculus [10]): 0.3 mg/kg; MST (Mus musculus [11]): 29 days; MST (Mus musculus [12]): 33.5 days; MST (P388/ADR [21]): 12 days; Dose (P388/ADR [14]): 0.075 mg/kg; IC50 (P388/ADR [15]): 2.5 µM; ILS (P388/ADR [22]): 33%; Ratio [1]: 26; ΔTm (Bos taurus): 7.1; Dose (Mus musculus [17]): 0.9 mg/kg; MST (Mus musculus [18]): 45 days; ILS (Mus musculus [23]): 36%

**Q.** With `COc1cccc2c1C(=O)c1c(O)c3c(c(O)c1C2=O)C[C@@](O)(C(=O)CO)C[C@@H]3O[C@H]1C[C@H](N)[C@H](O)[C@H](C)O1` [DOXORUBICIN] as the compound, how does the ILS (Mus musculus [7]) read?
**A.** 118%

**Q.** And the ILS (Mus musculus [9])?
**A.** 224%

**Q.** What about the Dose (Mus musculus [10]) of the same compound?
**A.** 2.5 mg/kg

**Q.** What about the MST (Mus musculus [11]) of the same compound?
**A.** 60 days

**Q.** And the MST (Mus musculus [12])?
**A.** 48 days

**Q.** And the MST (Mus musculus [24])?
**A.** 59 days

**Q.** What about the ILS (Mus musculus [23]) of the same compound?
**A.** 79%
